Screens from PubChem BioAssay.
Hits are enriched below; roughly 2.6% of the tested compounds scored in any of these assays.
Vif imaging: HIV Vif self-association inhibitors, primary screen, imaging, HEK293T, single point; HEK293T cells, Vif self-association by quenched fluorescence, 24 h; inhibition, % at 7.49 µM; actives 0.35% (n = 340,000); AID 602346, 2012; in the data active = inhibition above about 50%, passing the limit was not always enough
FN deposition inh: inhibitors of fibronectin matrix deposition, primary screen, AH1F cells, Alexa488-fibronectin fluorescence, plate reader; AH1F fibroblasts, overnight; inhibition, % at 12.6 µM; actives 0.086% (n = 350,000); AID 743247, 2014;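 active = mean inhibition across replicates of 30% or more, regardless of how many single replicates reach that level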
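Material – AH1F fibroblast monolayer, labelled fibronectin deposition · Reagent – labelled fibronectin 24 nM · Timing – 1 h adhesion, overnight exposure · Measured by – fluorescence at 485 nm excitation, 525 nm emission · Read-out – inhibition of fibronectin deposition signal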
S100A4 MyoIIA: inhibitors of S100A4-myosin IIA peptide binding, primary screen, biochemical, fluorescence polarization, TAMRA-MyoIIA peptide. AID 652163, 2013. inhibition, % at 10.7 µM. actives 0.14% (n = 360,000). Protein S100-A4 (Homo sapiens), P26447;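 active = mean inhibition of at least 70% across replicates, with every replicate also reaching that level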
Target sequence (P26447 whole entry, looked up): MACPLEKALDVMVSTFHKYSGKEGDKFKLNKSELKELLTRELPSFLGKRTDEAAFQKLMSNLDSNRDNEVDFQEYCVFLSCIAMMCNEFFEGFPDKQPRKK
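Material: S100A4 monomer protein | Medium: HEPES pH 7.2 with CaCl2, KCl, NaCl, DTT, Triton | Reagent: Labelled myosin peptide probe, 5 nM | Doses: One dose per compound | Times: 5 min incubation before reading | Benchmarks: Neutral control DMSO, positive control TFP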
rRNA inh HTS: reduced GFP signal of wild-type E. coli, primary screen, bacterial rRNA inhibitor project, GFP/RFP fluorescence, OD600, single point | E. coli WT GFP vs humanized-ribosome RFP mutants, 24 h; hits give low values; DMSO median 0, no signal -100 | GFP signal change (wild-type ribosome), % (concentration not given with the values) | actives 1.6% (n = 350,000);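 active = significant combined selectivity score with lowered wild-type GFP, culture density cut under 30%, mutant RFP and density less affected; inactive = any of these conditions unmet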
HIV Env fusion: inhibitors of HIV-1 Env-driven cell-cell fusion, primary screen, HeLa-JRFL effector, CEM21 target cells, luciferase; inhibition, % at 12.3 µM; actives 1.1% (n = 360,000); AID 651610, 2012;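 active = mean replicate inhibition score of at least 50 and every replicate individually at or above 50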
miR122 inh: miR-122 Renilla sensor signal increase in Huh7, primary screen, miR-122 inhibitor project, cell-based, single point, plate reader; Huh7 miR-122 Renilla luciferase sensor, 48 h; neutral wells = 0, positive control = 100; activation (reporter increase), % at 12.5 µM; actives 0.3% (n = 340,000); AID 602342, 2012;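 active = mean replicate activation score at least 90 and every replicate individually at or above 90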;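 note: higher luciferase means less miR-122 activity so hits act as miR-122 inhibitors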
A number is an active result; [ ] = remark or other dose.

For N#Cc1ccc(C(=O)N2CCC3CC2c2cc(-c4ccc(F)cc4)ccc23)cc1 (stereo not given) the results were Vif imaging inactive, FN deposition inh inactive, S100A4 MyoIIA inactive, rRNA inh HTS -25.6, HIV Env fusion inactive and miR122 inh inactive.
`C[C@@H]1CN([C@@H](C)CO)C(=O)c2cc(NC(=O)Nc3cccc4ccccc34)ccc2O[C@@H](C)CCCCO[C@H]1CN(C)C(=O)Nc1cccc2ccccc12` gave FN deposition inh inactive, S100A4 MyoIIA inactive, rRNA inh HTS inactive, HIV Env fusion inactive and miR122 inh inactive.
For CN1CCN(C(=O)C2=C[C@H](c3ccc(Br)cc3)C[C@H](OCc3ccc(CO)cc3)O2)CC1 the results were S100A4 MyoIIA inactive and HIV Env fusion inactive.
C[C@@H]1CN(C)C(=O)c2cc(N(C)C)ccc2O[C@H]1CN(C)S(C)(=O)=O was read as FN deposition inh inactive and rRNA inh HTS inactive.
CC(=O)N[C@H]1CC[C@@H](CCNC(=O)C2CCCC2)O[C@H]1CO was read as S100A4 MyoIIA inactive, rRNA inh HTS inactive, HIV Env fusion inactive and miR122 inh inactive.
`Fc1cccc(CN2[C@@H]3CNC[C@H]2C3c2ccc(-c3ccncc3)cc2)c1` (stereo not given in full) gave FN deposition inh inactive, S100A4 MyoIIA inactive and rRNA inh HTS inactive.
For O=C(C[C@H]1C[C@@H]2c3cc(NC(=O)Nc4ccccc4)ccc3O[C@@H]2[C@@H](CO)O1)NCc1cccc(F)c1 the results were FN deposition inh inactive, S100A4 MyoIIA inactive, rRNA inh HTS inactive and miR122 inh inactive.
Screening C=CC[C@@H](CC(=O)N(CCO)Cc1ccccc1)C(=O)N[C@H](COC(=O)[C@@H](CC=C)Cc1ccc(F)cc1)C(C)(C)C returned Vif imaging 55, FN deposition inh inactive, S100A4 MyoIIA inactive, rRNA inh HTS inactive, HIV Env fusion inactive and miR122 inh inactive.
`COc1ccc2nc(Nc3nc(CSc4nc5ccccc5[nH]4)cc(=O)[nH]3)nc(C)c2c1` gave Vif imaging inactive, FN deposition inh inactive, S100A4 MyoIIA inactive, rRNA inh HTS inactive, HIV Env fusion 86 and miR122 inh inactive.
Screening C[C@@H]1CN([C@@H](C)CO)C(=O)c2cc(NS(=O)(=O)c3cccs3)ccc2O[C@@H](C)CCCCO[C@H]1CN(C)Cc1ccc(C(F)(F)F)cc1 returned S100A4 MyoIIA inactive, rRNA inh HTS inactive, HIV Env fusion 58[16.7 µM] and miR122 inh inactive.
`CCC(=O)Nc1ccc2c(c1)OC[C@H](C)N(CC1CCCCC1)C[C@H](C)[C@@H](OC)CN(C)C2=O` gave FN deposition inh inactive, rRNA inh HTS inactive, HIV Env fusion 87[16.7 µM] and miR122 inh inactive.
For COCC(=O)N1[C@H](CO)[C@@H](c2ccccc2)[C@H]1CNC(=O)c1ccccn1 the results were FN deposition inh inactive, S100A4 MyoIIA inactive, rRNA inh HTS inactive and miR122 inh inactive.
CC(C)CC1Nc2ccc(C(=O)NCCCN3CCOCC3)cc2NC1=O (stereo not given) was read as Vif imaging inactive, FN deposition inh inactive, S100A4 MyoIIA inactive, rRNA inh HTS inactive and HIV Env fusion inactive.
`Oc1ccc(N=Nc2ccc3c(c2)OCCO3)c(O)c1` gave Vif imaging inactive, FN deposition inh inactive, S100A4 MyoIIA inactive, rRNA inh HTS -38, HIV Env fusion inactive and miR122 inh inactive.
For S=c1[nH]cc(-c2ccccc2)n1-c1cccc(Cl)c1 the results were Vif imaging inactive, FN deposition inh inactive, S100A4 MyoIIA inactive and HIV Env fusion 70.2.
For Oc1cccc(Nc2nc(O)c(/C=C3\C=Nc4ccccc43)s2)c1 the results were Vif imaging 56.8, FN deposition inh inactive, S100A4 MyoIIA inactive, rRNA inh HTS inactive, HIV Env fusion inactive and miR122 inh inactive.
Cc1ccc(S(=O)(=O)N(C)C[C@@H]2OCCCC[C@H](C)Oc3ccc(NS(=O)(=O)c4cccs4)cc3C(=O)N([C@@H](C)CO)C[C@H]2C)cc1 was read as FN deposition inh inactive, S100A4 MyoIIA inactive, rRNA inh HTS inactive, HIV Env fusion inactive and miR122 inh inactive.
O=C(CCCOc1ccc(Cl)cc1Cl)Nc1cc(S(=O)(=O)N2CCOCC2)ccc1N1CCOCC1 was read as Vif imaging inactive, FN deposition inh inactive, S100A4 MyoIIA inactive, rRNA inh HTS inactive and HIV Env fusion 79.
`C=CC[C@H](CC(=O)N(CCO)Cc1ccccc1)C(=O)N[C@H](COC(=O)[C@@H](CC=C)Cc1ccc(F)cc1)C(C)(C)C` gave Vif imaging inactive, FN deposition inh inactive, S100A4 MyoIIA inactive, rRNA inh HTS inactive, HIV Env fusion inactive and miR122 inh inactive.
`CCOC(=O)[C@]12CCCC=C1N(CCC1=CCCCC1)C(=O)[C@H](CC(=O)NCc1ccc(OC)c(OC)c1)C2` gave FN deposition inh inactive, S100A4 MyoIIA inactive and HIV Env fusion 71.
Screening Cc1ccc(S(=O)(=O)N(C)C[C@@H]2Oc3cc(C#CC4CCCC4)ccc3S(=O)(=O)N([C@H](C)CO)C[C@H]2C)cc1 returned FN deposition inh inactive, S100A4 MyoIIA inactive, rRNA inh HTS inactive, HIV Env fusion 58[16.7 µM] and miR122 inh inactive.
`O=C(COC(=O)c1cc(S(=O)(=O)N2CCOCC2)ccc1F)c1ccc[nH]1` gave Vif imaging 53, FN deposition inh inactive, HIV Env fusion inactive and miR122 inh inactive.
Screening COc1cc([C@@H]2c3cc4c(cc3[C@H](O)[C@H]3COC(=O)[C@H]23)OCO4)cc(OC)c1OC returned Vif imaging active, FN deposition inh inactive, S100A4 MyoIIA inactive, rRNA inh HTS inactive and miR122 inh inactive.
Screening CC(NCc1ccc(S(N)(=O)=O)cc1)C(=O)Nc1cc([N+](=O)[O-])ccc1Cl (stereo not given) returned Vif imaging inactive, FN deposition inh inactive, S100A4 MyoIIA inactive, rRNA inh HTS -20.8, HIV Env fusion inactive and miR122 inh inactive.
O=C(CSc1nc(O)cc(=O)n1-c1ccccc1)Nc1nc2ccccc2s1 was read as Vif imaging inactive, FN deposition inh inactive, S100A4 MyoIIA inactive, rRNA inh HTS inactive, HIV Env fusion 66.6 and miR122 inh inactive.
`COc1ccc(S(=O)(=O)N2CC[C@H]3[C@H](CO)Nc4ccc(C#Cc5cccnc5)cc4[C@H]32)cc1` gave FN deposition inh inactive, S100A4 MyoIIA inactive and rRNA inh HTS inactive.
`O=C(NCCOc1ccccc1)c1ccccc1Cl` gave Vif imaging inactive, FN deposition inh inactive, S100A4 MyoIIA inactive, rRNA inh HTS inactive and HIV Env fusion inactive.
`CCCN1C(=O)/C(=C/c2ccc(N3CCOCC3)cc2)NC1=S` gave Vif imaging inactive, FN deposition inh inactive, S100A4 MyoIIA inactive, rRNA inh HTS inactive and HIV Env fusion inactive.
Screening C[C@@H]1CN([C@H](C)CO)C(=O)c2cc(NC(=O)Nc3ccccc3)ccc2O[C@H]1CN(C)S(=O)(=O)c1ccccc1 returned S100A4 MyoIIA inactive, rRNA inh HTS inactive, HIV Env fusion inactive and miR122 inh inactive.
CCn1c(=O)c(C(=O)Nn2c(C)nc3ccccc3c2=O)c(O)c2ccccc21 was read as Vif imaging inactive and miR122 inh inactive.
